Experimental findings from PubChem BioAssay are described below.

Structures are written as SMILES. A number with no mark means an inactive call. Records with an inconclusive call do not appear. Activity calls are given as the source filed them.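 Rule for the calls, unless noted: active = viability increase at or above a cutoff of the median across tested compounds plus 3 SD (cut at about 8.5% in these data, passing the limit was not always enough); inconclusive = some gains above the cutoff, reason not given; inactive = the rest.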

The viability is a read-out of living cells in per cent, often relative to untreated cells. The inhibition is the drop in the measured response relative to a control, in per cent.

Experiment [1] in a line: S. cerevisiae growth inhibition in permissive medium (OD615), pilot counter-assay for S. cerevisiae lifespan shortening project, permissive growth control (AID 705;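 active = growth inhibition above 25% in both replicates, a cutoff set 3 SD above the mean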). The following applies: OD615, 24 h, at 10 µM, hits give high values. In short, it runs like this:
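Timing: 24 h exposure, 30 °C / Material: Saccharomyces cerevisiae strain carrying genetically modified DeaD replicative-lifespan system / Signal: OD at 615 nm / Compound: 10 µM single dose, 0.25% DMSO / Medium: SC raffinose/galactose permissive medium / Evaluation: reduction in yeast growth (OD615)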

Experiment [2] can be described thus: S. cerevisiae growth inhibition in restrictive medium, OD615, pilot screen, restrictive growth control, yeast lifespan reduction project (AID 706;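 active = growth inhibition above a set limit, 3 SD over mean compound inhibition, in both replicates, cut at about 43% in these data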;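 note: modified DeaD lifespan yeast strain shifted to restrictive glucose medium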). To be noted: OD615, 48 h, at 10 µM, hits give high values. An outline of the steps: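 System: Engineered S. cerevisiae DeaD strain | Detection: OD615 | Buffer or medium: CSMM-D glucose medium | Doses: 10 µM compound, 0.25% DMSO | Timing: 4 h pre-growth plus 48 h compound exposure, 30 °C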

A short description of experiment [3]: doxorubicin toxicity protection in MRP-1 cells – H69AR cells, CellTiter-Glo, duplicate, MRP-1 activator project, pilot screen (AID 807).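 Note: compound pretreatment 18-22 h then 72 h combined with doxorubicin; 0% = doxorubicin alone and 100% = vehicle without doxorubicin.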 The following applies: H69AR viability with doxorubicin, CellTiter-Glo luminescence; at 10 µM; hits give high values.
Experiment [4] in a line: viability of HCT116 without oncogenic beta-catenin – human colon tumor cells, pilot screen (AID 823;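 active = cell viability at or below a set limit in both duplicate runs, the limit being the all-compound median minus 4 SD, cut at about 23% in these data, passing the limit was not always enough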;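 note: 0% = wells killed by 20 µM Hyamine and 100% = untreated DMSO cell wells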). To be noted: HCT116 beta-catenin knockout viability, CellTiter-Glo, 60 h; at 10 µM; hits give low values.
Experiment [5] can be described thus: viability of PTEN-null HCT116 cells – cell-based, HCT116 clonal line, CellTiter-Glo, pilot screen (AID 824;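 active = viability at or below 27.92% in each of two runs, the all-compound median minus 4 SD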;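 note: 0% = 20 µM Hyamine control and 100% = vehicle cell control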). The following applies: HCT116 PTEN-deleted viability, 60 h, at 10 µM, hits give low values.
Experiment [6] in a line: RAM pathway blockade in budding yeast – dse1pr::URA3 reporter, 5-FOA selection, pilot screen (AID 869;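 active = inhibition over a set limit, the all-compound mean plus 3 SD, in both replicate runs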;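 note: 0% = DMSO wells with no growth and 100% = 10 µM 1-NA-PP1 with full growth; RAM network block rescues cells from 5-FOA so hits raise OD615 growth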). The following applies: S. cerevisiae dse1pr::URA3 5-FOA growth, OD615, 2 d; at 10 µM; hits give high values; strain carries analog-sensitive mutant Cbk1 kinase.
Experiment [7] is described as follows: RAM signaling pathway blockade in yeast – S. cerevisiae, Pdr1DBD-CYC8 efflux-inhibited sensitized strain, primary screen (AID 1298;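 active = RAM network inhibition above 8.4% in each of two replicates, 3 SD over the compound average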;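 note: 0% = DMSO untreated cells without growth and 100% = 10 µM 1-NA-PP1 full growth; higher means more yeast growth rescued from 5-FOA killing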). To be noted: S. cerevisiae cbk1-as DSE1-URA3 strain, 5-FOA growth OD615, 2 d; at 50 µM; hits give high values.

On to `CC1(C)Oc2ccc3ccc(=O)oc3c2-c2cnoc21`, for which the growth inhibition in experiment [1] was 0.81%; in experiment [2], 5.33%. For the same compound, the viability increase in experiment [3] is -0.4%. Also, the figures for the viability in experiment [4] and in experiment [5] were 104% and 96.3%, respectively. The inhibition in experiment [6] was 1.08%. Further, the RAM network inhibition in experiment [7] is 4.79%.

As to `Cc1ccnc(SCC(=O)O)n1`, the growth inhibition in experiment [1] is -0.18%; in experiment [2] it was -10.8%. Moreover, the viability increase in experiment [3] was -1.15%. In addition, the viability in experiment [4] and in experiment [5] was 101% throughout. The inhibition in experiment [6] is 1.29%. Moreover, the RAM network inhibition in experiment [7] is 1.08%.

Regarding `COC(=O)CCSCC(=O)Nc1nnc(C)s1`, the results for the growth inhibition in experiment [1] and in experiment [2] were 3.46% and -7.57%, respectively. The viability increase in experiment [3] was -0.31%. The viability in experiment [4] was 108%; in experiment [5] it was 93.1%. In addition, the inhibition in experiment [6] was 3.05%. The RAM network inhibition in experiment [7] is 0.66%.

`COc1ccc(NC(=O)CN(c2cc(C)cc(C)c2)S(=O)(=O)c2c(C)noc2C)cc1`: the growth inhibition in experiment [1] is -19.1%; in experiment [2] it was -14.2%. Also, in experiment [3], the viability increase was -2.45%. The viability in experiment [4] was 95.2%; in experiment [5], 101%. The inhibition in experiment [6] is 0.19%. For the same compound, the RAM network inhibition in experiment [7] was 2.39%.

Consider `CCN(CC)c1ccc(NC(=O)CSc2nc(C)cc(=O)[nH]2)cc1`, for which the growth inhibition was -5.01% in experiment [1] and 1.71% in experiment [2]. Also, the viability increase in experiment [3] was -0.69%. The viability in experiment [4] is 95.7%; in experiment [5] it was 95.4%. Further, in experiment [6], the inhibition is 0.125%. In addition, the RAM network inhibition in experiment [7] is 5.74%.

In the case of `CC(=O)CCc1c(C)c2cccc(C)c2[nH]c1=O`, the growth inhibition in experiment [1] is 1.6%; in experiment [2], 1.5%. Further, the viability increase in experiment [3] is -3.1%. Further, the viability in experiment [4] was 93.4%; in experiment [5] it was 96.5%. Besides, the inhibition in experiment [6] is 2.75%. In experiment [7], the RAM network inhibition is 3.81%.

Regarding `Cc1ccc(C(C)C)c(OCC(=O)N2CCOCC2)c1`, the figures for the growth inhibition in experiment [1] and in experiment [2] were -10.1% and -20.3%, respectively. In addition, in experiment [3], the viability increase was -0.67%. Further, the viability in experiment [4] is 99.3%; in experiment [5] it was 91.4%. The inhibition in experiment [6] was 1.69%. For the same compound, the RAM network inhibition in experiment [7] is 1.97%.

In the case of `O=C(Nc1ccc(Br)cc1F)C1CCCN(S(=O)(=O)c2cnc[nH]2)C1` (stereo unspecified), the figures for the growth inhibition in experiment [1] and in experiment [2] were 2.29% and -10.9%, respectively. Further, the viability increase in experiment [3] was 2.99%. In addition, the figures for the viability in experiment [4] and in experiment [5] were 92.2% and 98%, respectively. For the same compound, the inhibition in experiment [6] is 0.905%. Further, the RAM network inhibition in experiment [7] was 5.06%.

`Cc1cc(C)nc(NS(=O)(=O)c2ccc(NC(=O)c3ccco3)cc2)n1`: the growth inhibition in experiment [1] is -5.44%; in experiment [2] it was -11.7%. Also, the viability increase in experiment [3] is -1.87%. For the same compound, the viability in experiment [4] was 100%; in experiment [5], 95.9%. Besides, the inhibition in experiment [6] is 0.26%. Also, the RAM network inhibition in experiment [7] was 2.44%.

For the compound `CN(C(=O)CSc1nc(N)nn1-c1ccccc1)c1ccccc1`, the growth inhibition is -7.03% in experiment [1] and 4.13% in experiment [2]. For the same compound, in experiment [3], the viability increase was -0.53%. For the same compound, the viability in experiment [4] is 104%; in experiment [5], 99%. In addition, the inhibition in experiment [6] was 0.325%. For the same compound, the RAM network inhibition in experiment [7] is 2.3%.

Take `O=C(NCCCN1CCC(Cc2ccccc2)CC1)C1CCC(=O)N1C1CCCC1` (stereo unspecified): the growth inhibition in experiment [1] was 0.095%; in experiment [2] it was 10.8%. Further, the viability increase in experiment [3] was -0.92%. Also, the viability in experiment [4] was 79.7%; in experiment [5], 96.9%. Also, in experiment [6], the inhibition is 0.3%. Besides, the RAM network inhibition in experiment [7] was 1.85%.

As for `OCCCc1nc2ccccc2n1CCOc1ccccc1`, the growth inhibition in experiment [1] is -10.4%; in experiment [2], 12.7%. Besides, the viability increase in experiment [3] is -0.86%. Moreover, the viability in experiment [4] is 88.5%; in experiment [5] it was 94.6%. In addition, in experiment [6], the inhibition was 0.595%. Also, the RAM network inhibition in experiment [7] was 2.86%.

On to `CN1CCN(S(=O)(=O)c2ccc3ccccc3c2)CC1`, for which the growth inhibition in experiment [1] is -0.14%; in experiment [2], -1.93%. Moreover, the viability increase in experiment [3] was -2.23%. Also, the values for the viability in experiment [4] and in experiment [5] were 103% and 105%, respectively. In experiment [6], the inhibition was 2.92%. Further, the RAM network inhibition in experiment [7] was 0.63%.

Regarding `COc1ccc(OC)c(CCNC(=O)Cn2sc3nc(C)cc(C)c3c2=O)c1`, the results for the growth inhibition in experiment [1] and in experiment [2] were 18.3% and 70.4% (active), respectively. Moreover, in experiment [3], the viability increase is -8.04%. The viability in experiment [4] was 2.27% (active); in experiment [5] it was 4.4% (active). For the same compound, in experiment [6], the inhibition is 1.38%. The RAM network inhibition in experiment [7] was 11.3%.

For the compound `CCOC(=O)N1CCC(NC(=O)c2csc3c2CCCC3)CC1`, the growth inhibition in experiment [1] is -3.1%; in experiment [2], -14.7%. In addition, in experiment [3], the viability increase was -2.82%. Besides, the viability in experiment [4] was 95.2%; in experiment [5] it was 93.6%. In experiment [6], the inhibition is 1.29%. In experiment [7], the RAM network inhibition is 3.9%.

As for `CCOC(=O)C1=C(C)NC(C)=C(C(=O)OCC)C1C(=O)O`, the figures for the growth inhibition in experiment [1] and in experiment [2] were -3.05% and -4.22%, respectively. Moreover, the viability increase in experiment [3] was -3.51%. Moreover, the viability is 93.5% in experiment [4] and 90% in experiment [5]. Besides, in experiment [6], the inhibition is 0.265%. In experiment [7], the RAM network inhibition was 1.53%.

`CN(C)CCNC(=O)c1cc2c(=O)n(C)c3ccccc3c2n1C`: the values for the growth inhibition in experiment [1] and in experiment [2] were 0.095% and -1.67%, respectively. For the same compound, the viability increase in experiment [3] is -5.64%. The viability is 52.9% in experiment [4] and 54.4% in experiment [5]. Also, the inhibition in experiment [6] was 1.12%. In addition, the RAM network inhibition in experiment [7] is -0.26%.

With `CCOCCCn1cnc2c([nH]c3cc(OC)ccc32)c1=O`, the growth inhibition in experiment [1] is -14.1%; in experiment [2] it was -13.8%. Further, the viability increase in experiment [3] is -0.55%. Further, the viability in experiment [4] is 95.8%; in experiment [5], 96.9%. Further, in experiment [6], the inhibition is 1.41%. Also, the RAM network inhibition in experiment [7] is 5.51%.
